Data reported in ChEMBL document CHEMBL5131377, “Structure-Activity Relationship Studies of Trisubstituted Isoxazoles as Selective Allosteric Ligands for the Retinoic-Acid-Receptor-Related Orphan Receptor γt” (J Med Chem, 2021).

Assays:
[1] = Permeability of the compound at 500 uM after 20 hrs by PAMPA; assay type: ADME
Method in brief: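 Artificial membrane permeation with 500 μM compound in the donor compartment; after 20 h, receiver wells read by spectrophotometry and % flux derived by normalizing to flux across a blank filter.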

[2] = Kinetic aqueous solubility of compound in HEPES buffer at pH 7.4 at 500 uM measured after 90 mins by spectrophotometry analysis; assay type: physicochemical
Method in brief: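 Compound-saturated HEPES buffer (pH 7.4, from DMSO stocks, 500 μM) shaken 90 min at room temperature, filtered, then diluted with an equal volume of acetonitrile.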

[3] = Microsomal stability in human liver microsomes assessed as intrinsic clearance at 1 uM measured up to 50 mins in presence of NADPH by LC-MS/MS analysis; assay type: ADME, Microsome
Method in brief: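 Oxidative stability in NADPH-supplemented human liver microsomes; compound at 1 μM, depletion followed by LC–MS/MS for up to 50 min at 37 °C. Intrinsic clearance calculated from half-life, assay volume and microsomal protein amount (μL/min/mg).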

[4] = Stability in human plasma assessed as parent compound remaining at 5 uM measured after 1 hr by LC-MS/MS analysis relative to control; assay type: ADME, cell-free; conditions: read-out: Stability
Method in brief: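 Compound at 5 μM incubated 1 h at 37 °C in 50% human plasma in PBS; % remaining determined by LC–MS.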

Row | Compound | permeability [1] [%] | Kinetic_solubility [2] [µM] | CLH [3] [µL/min/mg] | remaining at 1 h, 5 µM [4] [%]
1 | O=C(O)c1ccc(-c2nn(C(=O)c3c(Cl)cccc3C(F)(F)F)c3ccccc23)cc1 | 29.7 | 423 | 0.4 | 95.5
2 | O=C(O)c1ccc(NCc2c(-c3c(Cl)cccc3C(F)(F)F)noc2-c2cc[nH]c2)cc1 | 36.1 | 460 | 31.2 | 79.1
3 | O=C(O)c1ccc(OCc2c(-c3c(Cl)cccc3C(F)(F)F)noc2-c2cc[nH]c2)cc1F | 37.3 | 445 | 77 | 97.1
4 | O=C(O)c1ccc(OCc2c(-c3c(Cl)cccc3C(F)(F)F)noc2-c2ccc[nH]2)cc1 | 50.5 | 421 | 68 | 89.5
5 | O=C(O)c1ccc(OCc2c(-c3c(Cl)cccc3C(F)(F)F)noc2-c2cn[nH]c2)cc1 | 23 | 476 | 8.8 | 100
6 | O=C(O)c1ccc(OCc2c(-c3c(Cl)cccc3C(F)(F)F)noc2-c2cc[nH]c2)cc1 | 40.9 | 436 | 57.8 | 74.2
7 | O=C(O)c1ccc(/C=C/c2c(-c3c(Cl)cccc3C(F)(F)F)noc2-c2cc[nH]c2)cc1 | 40.3 | 392 | 69 | 59.5
